Laboratory results: ChEMBL document CHEMBL1671686, “Carbapenem-resistant KPC-2-producing Escherichia coli in a Tel Aviv Medical Center, 2005 to 2008” (2010)
Converted amounts (≈) assume the structure as drawn.

Assays:
Format in all cases: functional
Escherichia coli [1] = assay: Antimicrobial activity against Escherichia coli isolate 157 expressing beta-lactamase KPC2, CTX-M-15, TEM and PFGE cluster 3 isolated from urine of patient by agar dilution method; details: isolate 157, Urine
Procedure, shortened: (§1)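 Clinical carbapenem-resistant E. coli isolates collected Feb 2005–Oct 2008. Carbapenem MICs determined by agar dilution following CLSI protocols.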

Escherichia coli [2] = assay: Antimicrobial activity against Escherichia coli isolate 157T expressing beta-lactamase KPC2 and PFGE cluster 3 isolated from urine of patient by agar dilution method
Procedure, shortened: (§2)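 Transformant strains. Plasmids purified from the clinical isolates were electroporated into E. coli DH10B. Transformants were selected on LB agar with 100 μg/ml ampicillin, and colonies were PCR-screened for blaKPC before susceptibility testing.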

Escherichia coli [3] = assay: Antimicrobial activity against Escherichia coli isolate 329 expressing beta-lactamase KPC2, CTX-M-2, TEM and PFGE cluster 2 isolated from blood of patient by agar dilution method
Procedure, shortened: (§3)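 Clinical carbapenem-resistant E. coli isolates from the hospital, February 2005 to October 2008. Carbapenem MICs were determined by agar dilution following CLSI protocols.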

Escherichia coli [4] = assay: Antimicrobial activity against Escherichia coli isolate 329T expressing beta-lactamase KPC2 and PFGE cluster 2 isolated from blood of patient by agar dilution method; procedure, shortened: as §2
Escherichia coli [5] = assay: Antimicrobial activity against Escherichia coli isolate 339 expressing beta-lactamase KPC2, TEM and PFGE cluster 5 isolated from peritoneal fluid of patient by agar dilution method; procedure, shortened: as §3
Escherichia coli [6] = assay: Antimicrobial activity against Escherichia coli isolate 339T expressing beta-lactamase KPC2 and PFGE cluster 5 isolated from peritoneal fluid of patient by agar dilution method; procedure, shortened: as §2
Escherichia coli [7] = assay: Antimicrobial activity against Escherichia coli isolate 360 expressing beta-lactamase KPC2, CTX-M-15, OXA-9, TEM and PFGE cluster 1 isolated from urine of patient by agar dilution method; details: isolate 360, Urine; procedure, shortened: as §1
Escherichia coli [8] = assay: Antimicrobial activity against Escherichia coli isolate 360T expressing beta-lactamase KPC2, OXA-9 and PFGE cluster 1 isolated from urine of patient by agar dilution method; procedure, shortened: as §2
Escherichia coli [9] = assay: Antimicrobial activity against Escherichia coli isolate 386 expressing beta-lactamase KPC2, CTX-M-15, OXA-9, TEM and PFGE cluster 1 isolated from wound of patient by agar dilution method; procedure, shortened: as §1
Escherichia coli [10] = assay: Antimicrobial activity against Escherichia coli isolate 386T expressing beta-lactamase KPC2, OXA-9 and PFGE cluster 1 isolated from wound of patient by agar dilution method; procedure, shortened: as §2
Escherichia coli [11] = assay: Antimicrobial activity against Escherichia coli isolate 540 expressing beta-lactamase KPC2, TEM and PFGE cluster 4 isolated from synovial fluid of patient by agar dilution method; procedure, shortened: as §3
Escherichia coli [12] = assay: Antimicrobial activity against Escherichia coli isolate 543T expressing beta-lactamase KPC2 and PFGE cluster 4 isolated from synovial fluid of patient by agar dilution method; procedure, shortened: as §2
Escherichia coli [13] = assay: Antimicrobial activity against Escherichia coli isolate 544 expressing beta-lactamase KPC2, TEM and PFGE cluster 4 isolated from abscess of patient by agar dilution method; procedure, shortened: as §3
Escherichia coli [14] = assay: Antimicrobial activity against Escherichia coli isolate 547 expressing beta-lactamase KPC2, TEM and PFGE cluster 4 isolated from blood of patient by agar dilution method; procedure, shortened: as §1
Escherichia coli [15] = assay: Antimicrobial activity against Escherichia coli isolate 547T expressing beta-lactamase KPC2 and PFGE cluster 4 isolated from blood of patient by agar dilution method; procedure, shortened: as §2
Escherichia coli [16] = assay: Antimicrobial activity against Escherichia coli isolate 1679 expressing beta-lactamase KPC2, SHV-12, TEM and PFGE cluster 6 isolated from peritoneal fluid of patient by agar dilution method; procedure, shortened: as §3
Escherichia coli [17] = assay: Antimicrobial activity against Escherichia coli isolate 1679T expressing beta-lactamase KPC2, TEM and PFGE cluster 6 isolated from peritoneal fluid of patient by agar dilution method; procedure, shortened: as §2
Escherichia coli [18] = assay: Antimicrobial activity against Escherichia coli DH10B by Etest; details: K-12 DH10B
Escherichia coli [19] = assay: Antimicrobial activity against Escherichia coli DH10B by vitek-2 method; details: K-12 DH10B
Procedure, shortened: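 Plasmid-free recipient E. coli DH10B, used as the host for electroporation transformants, was tested for susceptibility on the automated Vitek-2 system.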

Escherichia coli [20] = assay: Antimicrobial activity against Escherichia coli isolate 339 expressing beta-lactamase KPC2, TEM and PFGE cluster 5 isolated from peritoneal fluid of patient by vitek-2 method
Escherichia coli [21] = assay: Antimicrobial activity against Escherichia coli isolate 339T expressing beta-lactamase KPC2 and PFGE cluster 5 isolated from peritoneal fluid of patient by vitek-2 method
Escherichia coli [22] = assay: Antimicrobial activity against Escherichia coli isolate 360 expressing beta-lactamase KPC2, CTX-M-15, OXA-9, TEM and PFGE cluster 1 isolated from urine of patient by vitek-2 method; details: isolate 360, Urine
Escherichia coli [23] = assay: Antimicrobial activity against Escherichia coli isolate 360T expressing beta-lactamase KPC2, OXA-9 and PFGE cluster 1 isolated from urine of patient by vitek-2 method
Escherichia coli [24] = assay: Antimicrobial activity against Escherichia coli isolate 386 expressing beta-lactamase KPC2, CTX-M-15, OXA-9, TEM and PFGE cluster 1 isolated from wound of patient by vitek-2 method
Escherichia coli [25] = assay: Antimicrobial activity against Escherichia coli isolate 386T expressing beta-lactamase KPC2, OXA-9 and PFGE cluster 1 isolated from wound of patient by vitek-2 method
Escherichia coli [26] = assay: Antimicrobial activity against Escherichia coli isolate 540 expressing beta-lactamase KPC2, TEM and PFGE cluster 4 isolated from synovial fluid of patient by vitek-2 method
Escherichia coli [27] = assay: Antimicrobial activity against Escherichia coli isolate 543 expressing beta-lactamase KPC2, CTX-M-15, TEM and PFGE cluster 4 isolated from synovial fluid of patient by vitek-2 method
Escherichia coli [28] = assay: Antimicrobial activity against Escherichia coli isolate 543T expressing beta-lactamase KPC2 and PFGE cluster 4 isolated from synovial fluid of patient by vitek-2 method
Escherichia coli [29] = assay: Antimicrobial activity against Escherichia coli isolate 544 expressing beta-lactamase KPC2, TEM and PFGE cluster 4 isolated from abscess of patient by vitek-2 method
Escherichia coli [30] = assay: Antimicrobial activity against Escherichia coli isolate 547 expressing beta-lactamase KPC2, TEM and PFGE cluster 4 isolated from blood of patient by vitek-2 method
Escherichia coli [31] = assay: Antimicrobial activity against Escherichia coli isolate 547T expressing beta-lactamase KPC2 and PFGE cluster 4 isolated from blood of patient by vitek-2 method
Escherichia coli [32] = assay: Antimicrobial activity against Escherichia coli isolate 1679 expressing beta-lactamase KPC2, SHV-12, TEM and PFGE cluster 6 isolated from peritoneal fluid of patient by vitek-2 method
Escherichia coli [33] = assay: Antimicrobial activity against Escherichia coli isolate 1679T expressing beta-lactamase KPC2, TEM and PFGE cluster 6 isolated from peritoneal fluid of patient by vitek-2 method
Escherichia coli [34] = assay: Antimicrobial activity against Escherichia coli isolate 157 expressing beta-lactamase KPC2, CTX-M-15, TEM and PFGE cluster 3 isolated from urine of patient by vitek-2 method; details: isolate 157, Urine
Escherichia coli [35] = assay: Antimicrobial activity against Escherichia coli isolate 157T expressing beta-lactamase KPC2 and PFGE cluster 3 isolated from urine of patient by vitek-2 method
Escherichia coli [36] = assay: Antimicrobial activity against Escherichia coli isolate 329 expressing beta-lactamase KPC2, CTX-M-2, TEM and PFGE cluster 2 isolated from blood of patient by vitek-2 method
Escherichia coli [37] = assay: Antimicrobial activity against Escherichia coli isolate 329T expressing beta-lactamase KPC2 and PFGE cluster 2 isolated from blood of patient by vitek-2 method

C[C@@H](O)[C@H]1C(=O)N2C(C(=O)O)=C(S[C@@H]3CN[C@H](C(=O)N(C)C)C3)[C@H](C)[C@H]12 [MEROPENEM]
MIC (Escherichia coli [1]): 4 µg/mL (≈ 10.4 µM)
MIC (Escherichia coli [2]): 1 µg/mL (≈ 2.61 µM)
MIC (Escherichia coli [3]): 8 µg/mL (≈ 20.9 µM)
MIC (Escherichia coli [4]): 1 µg/mL (≈ 2.61 µM)
MIC (Escherichia coli [5]): 2 µg/mL (≈ 5.22 µM)
MIC (Escherichia coli [6]): 1 µg/mL (≈ 2.61 µM)
MIC (Escherichia coli [7]): 4 µg/mL (≈ 10.4 µM)
MIC (Escherichia coli [8]): 1 µg/mL (≈ 2.61 µM)
MIC (Escherichia coli [9]): 1 µg/mL (≈ 2.61 µM)
MIC (Escherichia coli [10]): 0.25 µg/mL (≈ 0.652 µM)
MIC (Escherichia coli [11]): 4 µg/mL (≈ 10.4 µM)
MIC (Escherichia coli [12]): 0.5 µg/mL (≈ 1.3 µM)
MIC (Escherichia coli [13]): 4 µg/mL (≈ 10.4 µM)
MIC (Escherichia coli [14]): 4 µg/mL (≈ 10.4 µM)
MIC (Escherichia coli [15]): 0.5 µg/mL (≈ 1.3 µM)
MIC (Escherichia coli [16]): 16 µg/mL (≈ 41.7 µM)
MIC (Escherichia coli [17]): 0.5 µg/mL (≈ 1.3 µM)
MIC (Escherichia coli [18]): 0.25 µg/mL (≈ 0.652 µM)

CO/N=C(\C(=O)N[C@@H]1C(=O)N2C(C(=O)[O-])=C(C[N+]3(C)CCCC3)CS[C@H]12)c1csc(N)n1
MIC (Escherichia coli [19]): 0.125 µg/mL (≈ 0.26 µM)

CC(C)(O/N=C(\C(=O)N[C@@H]1C(=O)N2C(C(=O)[O-])=C(C[n+]3ccccc3)CS[C@H]12)c1csc(N)n1)C(=O)O [CEFTAZIDIME]
MIC (Escherichia coli [20]): 4 µg/mL (≈ 7.32 µM)
MIC (Escherichia coli [21]): 16 µg/mL (≈ 29.3 µM)
MIC (Escherichia coli [22]): > 64 µg/mL
MIC (Escherichia coli [23]): 16 µg/mL (≈ 29.3 µM)
MIC (Escherichia coli [24]): > 64 µg/mL
MIC (Escherichia coli [25]): 16 µg/mL (≈ 29.3 µM)
MIC (Escherichia coli [26]): 4 µg/mL (≈ 7.32 µM)
MIC (Escherichia coli [27]): 16 µg/mL (≈ 29.3 µM)
MIC (Escherichia coli [28]): 16 µg/mL (≈ 29.3 µM)
MIC (Escherichia coli [29]): 16 µg/mL (≈ 29.3 µM)
MIC (Escherichia coli [30]): 4 µg/mL (≈ 7.32 µM)
MIC (Escherichia coli [31]): 16 µg/mL (≈ 29.3 µM)
MIC (Escherichia coli [32]): > 64 µg/mL
MIC (Escherichia coli [33]): > 64 µg/mL
MIC (Escherichia coli [19]): < 0.25 µg/mL
MIC (Escherichia coli [34]): > 64 µg/mL
MIC (Escherichia coli [35]): 16 µg/mL (≈ 29.3 µM)
MIC (Escherichia coli [36]): > 64 µg/mL
MIC (Escherichia coli [37]): 16 µg/mL (≈ 29.3 µM)

C[C@H]1[C@H](NC(=O)/C(=N\OC(C)(C)C(=O)O)c2csc(N)n2)C(=O)N1S(=O)(=O)O [AZTREONAM]
MIC (Escherichia coli [19]): < 1 µg/mL

NCC[C@H](O)C(=O)N[C@@H]1C[C@H](N)[C@@H](O[C@H]2O[C@H](CN)[C@@H](O)[C@H](O)[C@H]2O)[C@H](O)[C@H]1O[C@H]1O[C@H](CO)[C@@H](O)[C@H](N)[C@H]1O [AMIKACIN]
MIC (Escherichia coli [20]): 4 µg/mL (≈ 6.83 µM)
MIC (Escherichia coli [21]): < 2 µg/mL
MIC (Escherichia coli [22]): 32 µg/mL (≈ 54.6 µM)
MIC (Escherichia coli [23]): > 64 µg/mL
MIC (Escherichia coli [24]): > 64 µg/mL
MIC (Escherichia coli [25]): > 64 µg/mL
MIC (Escherichia coli [26]): 16 µg/mL (≈ 27.3 µM)
MIC (Escherichia coli [27]): > 64 µg/mL
MIC (Escherichia coli [28]): 16 µg/mL (≈ 27.3 µM)
MIC (Escherichia coli [29]): 8 µg/mL (≈ 13.7 µM)
MIC (Escherichia coli [30]): 16 µg/mL (≈ 27.3 µM)
MIC (Escherichia coli [31]): 16 µg/mL (≈ 27.3 µM)
MIC (Escherichia coli [32]): < 2 µg/mL
MIC (Escherichia coli [33]): 16 µg/mL (≈ 27.3 µM)
MIC (Escherichia coli [19]): < 1 µg/mL
MIC (Escherichia coli [34]): 8 µg/mL (≈ 13.7 µM)
MIC (Escherichia coli [35]): < 2 µg/mL
MIC (Escherichia coli [36]): 32 µg/mL (≈ 54.6 µM)
MIC (Escherichia coli [37]): < 2 µg/mL
